Changes are numbered by the printed parent chain.
Experiments:
Settings in all cases: stereoisomer not certain
[1] = target: T1, OR6C65 (Homo sapiens) (UniProt A6NJZ3)
T1 sequence (whole entry): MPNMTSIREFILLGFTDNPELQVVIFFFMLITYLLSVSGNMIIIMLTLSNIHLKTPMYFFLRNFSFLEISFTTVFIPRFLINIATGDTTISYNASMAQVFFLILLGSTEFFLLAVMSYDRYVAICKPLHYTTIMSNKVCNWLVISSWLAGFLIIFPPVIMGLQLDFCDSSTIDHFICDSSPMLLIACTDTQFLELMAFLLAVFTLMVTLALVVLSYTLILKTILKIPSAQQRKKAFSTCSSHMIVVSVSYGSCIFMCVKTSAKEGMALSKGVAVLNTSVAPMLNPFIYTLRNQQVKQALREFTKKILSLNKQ
Outline: (§1)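 Whether a receptor–molecule pair is responsive (active) rests on the original authors' judgment that its measured signal was statistically different from baseline. Pairs without that judgment are non-responsive (inactive). Sources used varied assay methods, commonly transient luciferase assays in mammalian cell lines.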

[2] = target: T2, OR6C68 (Homo sapiens) (UniProt A6NDL8)
T2 sequence (whole entry): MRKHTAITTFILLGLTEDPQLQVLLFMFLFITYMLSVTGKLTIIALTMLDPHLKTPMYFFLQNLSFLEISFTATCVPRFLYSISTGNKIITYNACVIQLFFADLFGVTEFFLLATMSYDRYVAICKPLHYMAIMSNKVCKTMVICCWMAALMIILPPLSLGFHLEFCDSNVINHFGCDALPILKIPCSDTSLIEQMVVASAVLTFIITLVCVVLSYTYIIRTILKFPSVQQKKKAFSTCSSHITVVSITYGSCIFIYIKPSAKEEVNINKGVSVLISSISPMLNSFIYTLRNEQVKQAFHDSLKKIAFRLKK
Outline: as §1

[3] = target: T3, OR6C70 (Homo sapiens) (UniProt A6NIJ9)
T3 sequence (whole entry): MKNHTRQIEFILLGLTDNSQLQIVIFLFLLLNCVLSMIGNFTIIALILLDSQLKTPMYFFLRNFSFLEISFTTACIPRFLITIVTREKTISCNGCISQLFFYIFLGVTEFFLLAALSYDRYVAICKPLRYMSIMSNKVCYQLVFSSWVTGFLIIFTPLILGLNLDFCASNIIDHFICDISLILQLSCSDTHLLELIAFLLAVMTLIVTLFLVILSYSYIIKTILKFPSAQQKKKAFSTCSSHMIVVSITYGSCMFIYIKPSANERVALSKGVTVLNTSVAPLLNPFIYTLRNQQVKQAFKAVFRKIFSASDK
Outline: as §1

[4] = target: T4, OR6C74 (Homo sapiens) (UniProt A6NCV1)
T4 sequence (whole entry): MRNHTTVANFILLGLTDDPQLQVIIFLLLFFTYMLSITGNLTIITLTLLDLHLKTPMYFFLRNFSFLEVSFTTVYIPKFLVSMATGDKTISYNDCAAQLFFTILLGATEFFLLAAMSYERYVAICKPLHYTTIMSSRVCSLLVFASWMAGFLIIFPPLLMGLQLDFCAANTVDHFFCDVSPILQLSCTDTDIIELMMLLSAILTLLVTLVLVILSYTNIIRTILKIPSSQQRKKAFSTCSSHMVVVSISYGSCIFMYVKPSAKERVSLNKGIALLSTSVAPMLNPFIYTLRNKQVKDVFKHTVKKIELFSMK
Outline: as §1

[5] = target: T5, OR6C75 (Homo sapiens) (UniProt A6NL08)
T5 sequence (whole entry): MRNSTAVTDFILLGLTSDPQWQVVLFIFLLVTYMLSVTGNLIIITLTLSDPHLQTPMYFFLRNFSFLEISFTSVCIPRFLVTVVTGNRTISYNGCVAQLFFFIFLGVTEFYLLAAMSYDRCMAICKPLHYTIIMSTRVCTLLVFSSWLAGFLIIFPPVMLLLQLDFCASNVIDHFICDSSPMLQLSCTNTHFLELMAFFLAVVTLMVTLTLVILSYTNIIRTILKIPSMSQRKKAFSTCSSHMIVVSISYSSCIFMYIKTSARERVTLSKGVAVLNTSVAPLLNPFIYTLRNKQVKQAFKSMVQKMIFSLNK
Outline: as §1

[6] = target: T6, OR6C76 (Homo sapiens) (UniProt A6NM76)
T6 sequence (whole entry): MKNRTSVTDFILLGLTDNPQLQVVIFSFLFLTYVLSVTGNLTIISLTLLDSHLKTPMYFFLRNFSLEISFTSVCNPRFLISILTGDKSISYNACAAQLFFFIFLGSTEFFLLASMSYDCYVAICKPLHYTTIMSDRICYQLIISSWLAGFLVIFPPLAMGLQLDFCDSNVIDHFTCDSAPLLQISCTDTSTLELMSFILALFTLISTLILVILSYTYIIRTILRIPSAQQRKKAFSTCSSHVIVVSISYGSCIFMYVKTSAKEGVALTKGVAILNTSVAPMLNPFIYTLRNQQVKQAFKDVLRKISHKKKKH
Outline: as §1

[7] = target: T7, OR6F1 (Homo sapiens) (UniProt Q8NGZ6)
T7 sequence (whole entry): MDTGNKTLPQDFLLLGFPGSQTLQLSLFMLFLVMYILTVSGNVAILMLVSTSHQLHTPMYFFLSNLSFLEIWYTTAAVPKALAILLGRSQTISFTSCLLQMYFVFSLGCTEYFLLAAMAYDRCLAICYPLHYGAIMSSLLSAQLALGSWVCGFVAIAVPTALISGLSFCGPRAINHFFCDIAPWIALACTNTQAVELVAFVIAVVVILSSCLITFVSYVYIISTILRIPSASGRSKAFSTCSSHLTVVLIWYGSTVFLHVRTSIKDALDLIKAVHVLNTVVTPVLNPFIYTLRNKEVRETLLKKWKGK
Outline: as §1

[8] = target: T8, OR6J1 (Homo sapiens) (UniProt Q8NGC5)
T8 sequence (whole entry): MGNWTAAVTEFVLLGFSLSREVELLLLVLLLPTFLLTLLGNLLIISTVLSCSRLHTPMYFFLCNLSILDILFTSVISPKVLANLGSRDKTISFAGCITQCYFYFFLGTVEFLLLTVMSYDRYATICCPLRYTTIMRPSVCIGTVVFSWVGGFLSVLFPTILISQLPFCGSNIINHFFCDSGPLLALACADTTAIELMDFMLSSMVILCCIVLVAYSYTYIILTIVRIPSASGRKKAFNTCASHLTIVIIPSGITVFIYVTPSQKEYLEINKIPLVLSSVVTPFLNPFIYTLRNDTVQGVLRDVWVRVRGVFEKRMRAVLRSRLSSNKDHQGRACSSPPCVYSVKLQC
Outline: as §1

[9] = target: T9, OR6K2 (Homo sapiens) (UniProt Q8NGY2)
T9 sequence (whole entry): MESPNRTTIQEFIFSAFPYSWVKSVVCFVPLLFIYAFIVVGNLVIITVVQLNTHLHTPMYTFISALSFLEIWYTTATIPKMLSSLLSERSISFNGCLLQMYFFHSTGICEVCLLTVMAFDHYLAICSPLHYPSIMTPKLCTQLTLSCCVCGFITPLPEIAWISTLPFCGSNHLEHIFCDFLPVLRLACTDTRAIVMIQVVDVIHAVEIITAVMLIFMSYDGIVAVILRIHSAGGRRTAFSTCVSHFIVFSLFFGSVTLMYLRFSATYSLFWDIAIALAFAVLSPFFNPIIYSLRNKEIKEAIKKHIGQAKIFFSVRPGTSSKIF
Outline: as §1

[10] = target: T10, OR6K3 (Homo sapiens) (UniProt Q8NGY3)
T10 sequence (whole entry): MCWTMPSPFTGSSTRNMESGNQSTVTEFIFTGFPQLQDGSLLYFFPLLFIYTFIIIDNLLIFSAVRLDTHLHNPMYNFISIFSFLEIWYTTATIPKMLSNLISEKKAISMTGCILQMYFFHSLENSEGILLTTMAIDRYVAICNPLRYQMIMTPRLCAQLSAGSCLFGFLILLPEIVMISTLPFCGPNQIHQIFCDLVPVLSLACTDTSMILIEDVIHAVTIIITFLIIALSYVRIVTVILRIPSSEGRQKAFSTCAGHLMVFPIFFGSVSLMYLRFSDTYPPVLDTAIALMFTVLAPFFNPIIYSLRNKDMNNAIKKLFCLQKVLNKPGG
Outline: as §1

[11] = target: T11, OR6K6 (Homo sapiens) (UniProt Q8NGW6)
T11 sequence (whole entry): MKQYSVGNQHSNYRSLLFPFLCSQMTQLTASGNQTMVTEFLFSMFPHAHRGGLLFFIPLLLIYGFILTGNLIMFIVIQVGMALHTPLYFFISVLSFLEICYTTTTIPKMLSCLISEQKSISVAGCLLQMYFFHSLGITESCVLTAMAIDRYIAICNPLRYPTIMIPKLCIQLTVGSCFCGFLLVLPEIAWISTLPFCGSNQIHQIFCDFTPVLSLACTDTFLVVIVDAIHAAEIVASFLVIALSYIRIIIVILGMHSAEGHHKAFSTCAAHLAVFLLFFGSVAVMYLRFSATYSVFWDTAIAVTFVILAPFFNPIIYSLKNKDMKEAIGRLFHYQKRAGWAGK
Outline: as §1

[12] = target: T12, OR6M1 (Homo sapiens) (UniProt Q8NGM8)
T12 sequence (whole entry): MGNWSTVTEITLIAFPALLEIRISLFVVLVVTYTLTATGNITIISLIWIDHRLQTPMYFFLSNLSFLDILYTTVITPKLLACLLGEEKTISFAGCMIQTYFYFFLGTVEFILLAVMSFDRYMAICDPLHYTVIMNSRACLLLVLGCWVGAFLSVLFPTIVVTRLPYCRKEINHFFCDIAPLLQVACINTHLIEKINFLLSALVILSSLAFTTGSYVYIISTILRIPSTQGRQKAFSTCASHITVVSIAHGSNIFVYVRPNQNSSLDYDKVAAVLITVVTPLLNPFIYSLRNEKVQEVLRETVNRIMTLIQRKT
Outline: as §1

[13] = target: T13, OR6N1 (Homo sapiens) (UniProt Q8NGY5)
T13 sequence (whole entry): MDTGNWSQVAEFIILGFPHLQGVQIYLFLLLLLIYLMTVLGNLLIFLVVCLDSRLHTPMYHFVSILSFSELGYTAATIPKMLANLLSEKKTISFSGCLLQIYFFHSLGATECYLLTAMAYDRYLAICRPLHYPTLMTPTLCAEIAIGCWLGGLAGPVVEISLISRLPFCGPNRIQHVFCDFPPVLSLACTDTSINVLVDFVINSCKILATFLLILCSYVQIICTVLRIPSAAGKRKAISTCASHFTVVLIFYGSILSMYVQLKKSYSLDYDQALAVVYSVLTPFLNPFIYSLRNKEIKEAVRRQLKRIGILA
Outline: as §1

[14] = target: T14, OR6N2 (Homo sapiens) (UniProt Q8NGY6)
T14 sequence (whole entry): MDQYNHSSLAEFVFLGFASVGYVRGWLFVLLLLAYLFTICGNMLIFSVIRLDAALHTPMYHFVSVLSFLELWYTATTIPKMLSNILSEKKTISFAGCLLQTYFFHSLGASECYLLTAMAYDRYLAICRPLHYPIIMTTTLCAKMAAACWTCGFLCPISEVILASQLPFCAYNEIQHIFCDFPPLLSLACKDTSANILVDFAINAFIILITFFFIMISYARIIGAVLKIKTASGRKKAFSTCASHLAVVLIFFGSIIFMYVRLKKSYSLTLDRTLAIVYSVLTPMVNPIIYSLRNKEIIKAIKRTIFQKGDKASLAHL
Outline: as §1

[15] = target: T15, OR6P1 (Homo sapiens) (UniProt Q8NGX9)
T15 sequence (whole entry): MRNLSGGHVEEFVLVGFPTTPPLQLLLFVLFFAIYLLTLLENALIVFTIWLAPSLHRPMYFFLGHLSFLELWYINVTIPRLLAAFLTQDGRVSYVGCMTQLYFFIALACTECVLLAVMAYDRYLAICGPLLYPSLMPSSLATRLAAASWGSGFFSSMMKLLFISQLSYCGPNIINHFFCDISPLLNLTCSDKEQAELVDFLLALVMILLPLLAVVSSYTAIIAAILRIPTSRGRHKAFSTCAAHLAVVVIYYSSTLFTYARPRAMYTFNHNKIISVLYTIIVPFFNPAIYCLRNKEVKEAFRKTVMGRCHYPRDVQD
Outline: as §1

[16] = target: T16, OR6Q1 (Homo sapiens) (UniProt Q8NGQ2)
T16 sequence (whole entry): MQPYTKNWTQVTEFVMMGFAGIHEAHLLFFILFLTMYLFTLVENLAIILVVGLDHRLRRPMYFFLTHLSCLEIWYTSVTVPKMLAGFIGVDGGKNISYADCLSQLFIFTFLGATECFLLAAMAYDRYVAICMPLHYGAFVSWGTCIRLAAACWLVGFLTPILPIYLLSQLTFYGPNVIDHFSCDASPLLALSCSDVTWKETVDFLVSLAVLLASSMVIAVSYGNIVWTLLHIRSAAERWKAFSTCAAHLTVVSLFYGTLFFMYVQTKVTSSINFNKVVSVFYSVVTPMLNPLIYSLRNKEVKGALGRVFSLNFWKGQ
Outline: as §1

[17] = target: T17, OR6J1 (Homo sapiens) (UniProt Q8NGC5); remark: listed apart in the source
T17 sequence (whole entry): T8 sequence (whole entry) with P250S
Outline: as §1

[18] = test system: T18, OR6K3
T18 sequence (whole entry): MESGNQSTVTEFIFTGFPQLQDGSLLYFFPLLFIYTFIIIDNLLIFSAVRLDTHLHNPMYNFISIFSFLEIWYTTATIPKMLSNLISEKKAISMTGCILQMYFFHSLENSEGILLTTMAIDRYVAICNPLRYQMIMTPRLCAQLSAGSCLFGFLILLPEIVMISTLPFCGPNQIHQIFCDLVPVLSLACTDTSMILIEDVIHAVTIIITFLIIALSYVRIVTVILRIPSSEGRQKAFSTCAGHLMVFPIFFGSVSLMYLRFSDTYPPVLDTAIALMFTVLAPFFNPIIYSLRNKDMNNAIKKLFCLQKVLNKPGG
Outline: as §1

[19] = test system: T19, OR6M1 R224C
T19 sequence (whole entry): T12 sequence (whole entry) with R224C
Outline: as §1

[20] = test system: T20, OR6M1 T276K
T20 sequence (whole entry): T12 sequence (whole entry) with T276K
Outline: as §1

Measured: odorant receptor agonist call;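 further: active if original authors judged signal statistically different from baseline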

CC(=O)c1c(C)c([N+](=O)[O-])c(C(C)(C)C)c([N+](=O)[O-])c1C
not listed: [17] | [18] | [19] | [20]
inactive: all other assays above

CCCCCC(=O)C(C)C(C)=O (stereo not given)
not listed: [17] | [18] | [19] | [20]
inactive: all other assays above

CC(CO)CS (stereo not given)
not listed: [17] | [18] | [19] | [20]
inactive: all other assays above

CCC1OC(C)=C(O)C1=O (stereo not given)
not listed: [8] | [10]
inactive: all other assays above

CC1=NC(C)C(C)S1 (stereo not given)
not listed: [8] | [10]
inactive: all other assays above

CCC1OC(=O)C(O)=C1C (stereo not given)
not listed: [8] | [10]
inactive: all other assays above

CC1=C(O)C(=O)OC1C (stereo not given)
not listed: [8] | [10]
inactive: all other assays above

From the M2OR odorant receptor database
